From ChEMBL document CHEMBL1130064, “Substituted N-phenylisothioureas: potent inhibitors of human nitric oxide synthase with neuronal isoform selectivity” (J Med Chem, 1997)
Each block holds one molecule with its values, some of them ahead of it.

How the values were obtained:
Nitric oxide synthase 3 = target: T1, Nitric oxide synthase 3 (Homo sapiens, UniProt P29474); assay: Inhibitory activity against human vascular endothelial nitric oxide synthase.
T1 sequence (P29474 whole entry): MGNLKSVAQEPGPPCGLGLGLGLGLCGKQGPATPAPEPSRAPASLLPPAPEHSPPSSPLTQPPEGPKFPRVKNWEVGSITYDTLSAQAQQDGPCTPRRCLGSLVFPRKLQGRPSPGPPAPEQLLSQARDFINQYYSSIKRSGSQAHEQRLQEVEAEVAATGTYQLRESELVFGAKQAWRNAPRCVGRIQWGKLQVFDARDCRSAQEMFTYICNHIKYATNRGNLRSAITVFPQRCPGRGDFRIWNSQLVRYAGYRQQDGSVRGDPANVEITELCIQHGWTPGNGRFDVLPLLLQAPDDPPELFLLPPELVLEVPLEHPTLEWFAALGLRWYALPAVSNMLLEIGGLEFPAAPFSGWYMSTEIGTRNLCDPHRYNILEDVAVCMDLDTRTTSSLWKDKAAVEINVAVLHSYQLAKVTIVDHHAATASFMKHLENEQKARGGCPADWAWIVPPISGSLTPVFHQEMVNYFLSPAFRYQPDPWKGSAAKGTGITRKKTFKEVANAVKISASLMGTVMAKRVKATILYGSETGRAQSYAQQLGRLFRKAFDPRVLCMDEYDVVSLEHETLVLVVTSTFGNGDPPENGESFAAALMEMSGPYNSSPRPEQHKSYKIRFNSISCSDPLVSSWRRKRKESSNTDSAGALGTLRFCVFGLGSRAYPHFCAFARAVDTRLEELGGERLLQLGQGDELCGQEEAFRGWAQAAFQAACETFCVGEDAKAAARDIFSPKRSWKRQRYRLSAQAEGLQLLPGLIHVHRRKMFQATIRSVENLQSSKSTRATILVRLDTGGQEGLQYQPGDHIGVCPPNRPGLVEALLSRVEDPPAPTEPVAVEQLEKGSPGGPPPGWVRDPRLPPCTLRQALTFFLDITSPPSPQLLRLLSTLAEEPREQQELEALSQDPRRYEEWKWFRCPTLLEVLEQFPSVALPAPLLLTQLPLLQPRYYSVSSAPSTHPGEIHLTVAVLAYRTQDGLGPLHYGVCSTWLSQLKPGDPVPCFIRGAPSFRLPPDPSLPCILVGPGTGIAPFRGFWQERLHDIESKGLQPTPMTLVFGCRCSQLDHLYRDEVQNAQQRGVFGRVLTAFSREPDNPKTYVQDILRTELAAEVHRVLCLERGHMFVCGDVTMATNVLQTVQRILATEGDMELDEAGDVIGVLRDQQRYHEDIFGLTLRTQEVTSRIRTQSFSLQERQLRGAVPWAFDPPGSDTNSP
Method in brief: (§1)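 Purified human enzymes were used, with iNOS purified from the DLD-1 colorectal adenocarcinoma line. Percent inhibition was measured at three or more inhibitor concentrations and converted to inhibition constants (Ki).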

[1] = target: T2, Nitric oxide synthase, inducible (Homo sapiens, UniProt P35228); assay: Inhibitory activity against human inducible nitric oxide synthase (iNOS).; method in brief: as §1
Nitric oxide synthase 1 [2] = target: T3, Nitric oxide synthase 1 (Homo sapiens, UniProt P29475); assay: Inhibitory activity against human neuronal nitric oxide synthase in brain (nNOS).; type: tissue-based
[3] = Clearance was determined; type: ADME, organism-based; settings: in vivo
[4] = Michaelis-Menten constant was determined; type: ADME
Method in brief: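 Human nNOS conversion of L-arginine to L-citrulline was measured over a range of arginine with inhibitor at 0, 150 and 300 nM. Velocities were fitted to V = Vmax[S]/{[S] + Km(1 + [I]/Ki)} to give Km.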

[5] = The half life was determined; type: ADME
[6] = target: T4, Nitric oxide synthase 3 (Homo sapiens) (UniProt P29474); assay: Percent inhibition of human Vascular Endothelial nitric oxide synthase at a concentration of 25 uM; settings: at 25 µM
T4 sequence (whole entry): T1 sequence (P29474 whole entry)

[7] = target: T2, Nitric oxide synthase, inducible; assay: Percent inhibition of Human inducible Nitric Oxide Synthase (iNOS) at a concentration of 25 uM; settings: at 25 µM
Method in brief: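 Human iNOS purified from the DLD-1 colorectal adenocarcinoma cell line. Percent inhibition of the enzyme was measured with test compound present.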

Nitric oxide synthase 1 [8] = target: T3, Nitric oxide synthase 1; assay: Percent inhibition of human Neuronal nitric oxide synthase at a concentration of 25 uM; settings: at 25 µM
Nitric oxide synthase 1 [9] = target: T3, Nitric oxide synthase 1; assay: Percent inhibition of human Neuronal nitric oxide synthase in brain (nNOS) at a concentration of 25 uM; type: tissue-based; settings: at 25 µM

T2 sequence (P35228 whole entry): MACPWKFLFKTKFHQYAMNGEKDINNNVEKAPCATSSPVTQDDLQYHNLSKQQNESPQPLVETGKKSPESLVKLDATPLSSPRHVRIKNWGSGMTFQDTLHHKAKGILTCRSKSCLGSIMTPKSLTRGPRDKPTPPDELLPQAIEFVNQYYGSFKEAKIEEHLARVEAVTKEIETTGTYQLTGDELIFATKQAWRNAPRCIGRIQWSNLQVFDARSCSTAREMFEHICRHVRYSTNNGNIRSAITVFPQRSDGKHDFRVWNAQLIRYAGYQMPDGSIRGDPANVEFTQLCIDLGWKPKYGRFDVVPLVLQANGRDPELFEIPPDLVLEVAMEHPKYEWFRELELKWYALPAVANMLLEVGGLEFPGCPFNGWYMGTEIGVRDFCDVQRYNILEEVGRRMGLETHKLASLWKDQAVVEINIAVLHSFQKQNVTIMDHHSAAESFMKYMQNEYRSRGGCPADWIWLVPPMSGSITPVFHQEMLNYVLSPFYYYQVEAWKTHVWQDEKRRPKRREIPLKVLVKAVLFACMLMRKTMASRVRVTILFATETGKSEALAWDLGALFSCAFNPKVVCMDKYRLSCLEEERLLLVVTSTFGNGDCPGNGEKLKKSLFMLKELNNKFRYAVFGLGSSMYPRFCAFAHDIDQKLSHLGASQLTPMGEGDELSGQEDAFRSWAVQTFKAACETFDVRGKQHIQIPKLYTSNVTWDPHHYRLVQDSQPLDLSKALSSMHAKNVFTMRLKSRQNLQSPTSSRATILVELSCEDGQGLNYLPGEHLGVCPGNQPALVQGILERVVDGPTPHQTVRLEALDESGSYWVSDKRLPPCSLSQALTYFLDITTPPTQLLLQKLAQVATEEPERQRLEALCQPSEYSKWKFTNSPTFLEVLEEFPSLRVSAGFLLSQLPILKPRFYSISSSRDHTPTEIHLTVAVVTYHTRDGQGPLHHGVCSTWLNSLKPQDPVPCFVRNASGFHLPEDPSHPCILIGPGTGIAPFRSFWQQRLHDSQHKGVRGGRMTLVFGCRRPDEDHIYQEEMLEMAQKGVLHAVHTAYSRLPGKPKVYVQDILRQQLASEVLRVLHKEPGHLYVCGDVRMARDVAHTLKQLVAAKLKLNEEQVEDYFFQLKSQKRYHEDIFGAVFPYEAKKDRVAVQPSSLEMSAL
T3 sequence (P29475 whole entry): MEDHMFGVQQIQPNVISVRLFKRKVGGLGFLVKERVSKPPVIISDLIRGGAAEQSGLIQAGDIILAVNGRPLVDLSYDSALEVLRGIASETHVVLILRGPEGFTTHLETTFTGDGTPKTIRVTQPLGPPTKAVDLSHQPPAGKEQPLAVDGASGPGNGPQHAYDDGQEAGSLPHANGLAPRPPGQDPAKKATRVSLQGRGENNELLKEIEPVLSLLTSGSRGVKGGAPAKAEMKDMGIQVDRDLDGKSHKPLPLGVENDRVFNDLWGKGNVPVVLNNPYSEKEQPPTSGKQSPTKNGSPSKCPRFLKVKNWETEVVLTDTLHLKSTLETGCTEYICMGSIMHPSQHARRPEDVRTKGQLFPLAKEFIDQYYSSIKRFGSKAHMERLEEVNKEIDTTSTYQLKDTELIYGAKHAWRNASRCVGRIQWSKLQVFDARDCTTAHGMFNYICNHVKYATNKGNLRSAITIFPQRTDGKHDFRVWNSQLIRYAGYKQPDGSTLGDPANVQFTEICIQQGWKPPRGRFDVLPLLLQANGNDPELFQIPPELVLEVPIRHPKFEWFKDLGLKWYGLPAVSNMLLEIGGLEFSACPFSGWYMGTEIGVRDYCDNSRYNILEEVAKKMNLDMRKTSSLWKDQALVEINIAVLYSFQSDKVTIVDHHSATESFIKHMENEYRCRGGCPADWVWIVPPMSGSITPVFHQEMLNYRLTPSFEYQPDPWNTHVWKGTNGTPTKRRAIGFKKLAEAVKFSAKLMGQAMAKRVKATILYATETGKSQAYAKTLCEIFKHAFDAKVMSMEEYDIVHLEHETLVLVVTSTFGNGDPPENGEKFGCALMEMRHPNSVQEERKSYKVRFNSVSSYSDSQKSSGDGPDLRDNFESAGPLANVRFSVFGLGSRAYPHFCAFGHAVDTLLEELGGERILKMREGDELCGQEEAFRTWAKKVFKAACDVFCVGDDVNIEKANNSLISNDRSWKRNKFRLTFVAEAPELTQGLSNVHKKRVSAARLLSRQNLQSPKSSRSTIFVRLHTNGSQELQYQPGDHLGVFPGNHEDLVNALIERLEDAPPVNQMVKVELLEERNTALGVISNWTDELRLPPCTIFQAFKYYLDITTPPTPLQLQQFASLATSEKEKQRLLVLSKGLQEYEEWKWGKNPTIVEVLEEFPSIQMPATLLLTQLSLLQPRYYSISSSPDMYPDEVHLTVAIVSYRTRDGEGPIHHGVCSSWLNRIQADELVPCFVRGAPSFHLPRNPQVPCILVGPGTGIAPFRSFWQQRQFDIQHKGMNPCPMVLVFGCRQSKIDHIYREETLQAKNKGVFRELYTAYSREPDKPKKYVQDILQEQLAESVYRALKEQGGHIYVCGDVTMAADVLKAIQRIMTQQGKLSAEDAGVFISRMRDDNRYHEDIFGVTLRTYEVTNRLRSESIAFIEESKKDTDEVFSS

SMILES: CCSC(=N)Nc1ccc(OC(F)(F)F)cc1
Ki (Nitric oxide synthase 3): 17 µM | Ki [1]: 55 µM | Ki (Nitric oxide synthase 1 [2]): 0.7 µM

SMILES: CCSC(=N)Nc1ccc(C(F)(F)F)cc1.Cl
Clearance [3]: 93.3 mL/min/kg | Km [4]: 2 µM | half-life ([5]; read-out: T1/2 alpha): 4 min | half-life ([5]; read-out: T1/2 beta): 31 min | Ki [1]: 37 µM

SMILES: CCCCSC(=N)Nc1ccc(C(F)(F)F)cc1
inhibition [6]: 0% | inhibition [7]: 0% | inhibition (Nitric oxide synthase 1 [8]): 0%

SMILES: CCSC(=N)Nc1ccccc1C(F)(F)F
Ki (Nitric oxide synthase 3): 18 µM

SMILES: CCSC(=N)Nc1ccc(C(C)C)cc1
Ki [1]: 25 µM

SMILES: CSC(=N)Nc1ccc(Cl)cc1
Ki (Nitric oxide synthase 3): 2.6 µM | Ki [1]: 42 µM | Ki (Nitric oxide synthase 1 [2]): 0.57 µM

SMILES: CCSC(=N)Nc1ccccc1
Ki (Nitric oxide synthase 3): 0.4 µM | Ki [1]: 0.87 µM | Ki (Nitric oxide synthase 1 [2]): 0.12 µM

SMILES: CCSC(=N)Nc1ccc(Cl)cc1
Ki (Nitric oxide synthase 3): 0.9 µM | Ki [1]: 4.2 µM | Ki (Nitric oxide synthase 1 [2]): 0.14 µM

SMILES: CCSC(=N)Nc1cccnc1
Ki (Nitric oxide synthase 3): 7 µM | Ki [1]: 23 µM

SMILES: CCSC(=N)Nc1ccc(C(=O)O)cc1
inhibition [6]: 14% | inhibition [7]: 0% | Ki (Nitric oxide synthase 1 [2]): 58 µM

The next lines start with the values.

Ki (Nitric oxide synthase 3): 17 µM | Ki [1]: 23 µM
SMILES: CCSC(=N)Nc1ccccn1

inhibition [6]: 0% | inhibition [7]: 4% | Ki (Nitric oxide synthase 1 [2]): 64 µM
SMILES: CCCSC(=N)Nc1ccc(C(F)(F)F)cc1

inhibition [6]: 0% | inhibition [7]: 0% | inhibition (Nitric oxide synthase 1 [9]): 11%
SMILES: N=C(Nc1ccc(C(F)(F)F)cc1)SCc1ccccc1

Ki (Nitric oxide synthase 1 [2]): 1.1 µM
SMILES: CCSC(=N)Nc1ccccc1C(C)C

Ki (Nitric oxide synthase 3): 31 µM | inhibition [7]: 0% | Ki (Nitric oxide synthase 1 [2]): 4.6 µM
SMILES: CSC(=N)Nc1ccc(C(F)(F)F)cc1

Ki (Nitric oxide synthase 3): 9.1 µM | Ki [1]: 54 µM | Ki (Nitric oxide synthase 1 [2]): 0.66 µM
SMILES: CCSC(=N)Nc1ccc([N+](=O)[O-])cc1

Ki (Nitric oxide synthase 3): 17 µM | inhibition [7]: 0% | Ki (Nitric oxide synthase 1 [2]): 3.3 µM
SMILES: CSC(=N)Nc1ccc([N+](=O)[O-])cc1

Ki [1]: 63 µM
SMILES: CCOC(=O)c1ccc(NC(=N)SCC)cc1

Ki (Nitric oxide synthase 3): 16 µM | Ki [1]: 22 µM | Ki (Nitric oxide synthase 1 [2]): 0.8 µM
SMILES: CCSC(=N)Nc1ccncc1

inhibition [6]: 0% | inhibition [7]: 0% | Ki (Nitric oxide synthase 1 [2]): 29 µM
SMILES: CC(C)SC(=N)Nc1ccc(C(F)(F)F)cc1
